The nature of data set [1]: folding enthalpy; higher = less favourable; fluorescence melt of hairpins on a sequencing array, two-state fit. The conditions noted are these: sodium 0.088 M. The essentials: (§1)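 Melting temperature and folding enthalpy were obtained by bootstrapped two-state fitting. Fits used Cy3 fluorescence of library hairpins with annealed Cy3 and quencher oligos on a sequenced MiSeq flow cell, imaged in 50 mM Na-HEPES pH 8.0, 25 mM NaCl in 2.5 °C steps up to 60 °C and normalised to pre-quench Cy3 and control constructs. Four replicates were combined by inverse-variance weighting, and fitted temperatures were raised by 9.35 °C to match UV melts.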

Data set [2] is described as follows: melting temperature; fluorescence melt of hairpins on a sequencing array, two-state fit, raised by 9.35 °C to match UV melts. The conditions noted are these: sodium 0.088 M. The essentials: as §1

For GATCGGGAGCCCGATC ((((((....)))))), the folding enthalpy in data set [1] was -153 kJ/mol. The Tm in data set [2] amounted to 55.5 °C.
GATCGGGATACCGATC ((((((....)))))): the folding enthalpy in data set [1] was -192 kJ/mol. Further, the Tm in data set [2] came out at 65.7 °C.
GATCGGGATCCCGATC ((((((....)))))): the folding enthalpy in data set [1] was -211 kJ/mol. For the same sequence, the Tm in data set [2] is 59.5 °C.
For GATCGGGCCCCCGATC ((((((....)))))), in that order: -181 kJ/mol and 59.6 °C.
Taken in the same sequence, the figures for GATCGGGCCCCGATC ((((((...)))))) were -185 kJ/mol and 57.5 °C.
Turning to GATCGGGCGAAAGCCATC (((..(((....)))))), in data set [1], the folding enthalpy was -42.6 kJ/mol. Moreover, the Tm in data set [2] amounted to 22.6 °C.
Taken in the same sequence, the figures for GATCGGGCTCCCGATC ((((((....)))))) were -170 kJ/mol and 58.5 °C.
Turning to GATCGGGGAAACTCGGTC ((.((.(....).)).)), the folding enthalpy in data set [1] was -119 kJ/mol. The Tm in data set [2] turned out to be 38 °C.
For GATCGGGGACCCGATC ((((((....)))))), in that order: -192 kJ/mol and 63 °C.
Turning to GATCGGGGAGCCGATC ((((((....)))))), in data set [1], the folding enthalpy was -147 kJ/mol. Further, in data set [2], the Tm was 59.5 °C.
GATCGGGGGCCCGATC ((((((....)))))): the folding enthalpy in data set [1] is -168 kJ/mol. In data set [2], the Tm worked out at 59.7 °C.
For GATCGGGGTGCCGATC ((((((....)))))), the folding enthalpy in data set [1] is -219 kJ/mol. Besides, the Tm in data set [2] is 59.3 °C.
Turning to GATCGGGTAACCGATC ((((((....)))))), the folding enthalpy in data set [1] is -153 kJ/mol. In addition, the Tm in data set [2] came out at 68.1 °C.
With GATCGGGTAGCCGATC ((((((....)))))), the folding enthalpy in data set [1] was -175 kJ/mol. Further, in data set [2], the Tm is 62 °C.
Regarding GATCGGGTGCCCGATC ((((((....)))))), the folding enthalpy in data set [1] was -154 kJ/mol. Besides, the Tm in data set [2] was found to be 60.1 °C.
With GATCGGTAACCCGATC ((((((....)))))), the folding enthalpy in data set [1] was -137 kJ/mol. The Tm in data set [2] turned out to be 54.3 °C.
Take GATCGGTAACCGATC ((((((...)))))): the folding enthalpy in data set [1] was -148 kJ/mol. Besides, the Tm in data set [2] was found to be 56.1 °C.
Regarding GATCGGTAGCCGATC ((((((...)))))), the folding enthalpy in data set [1] was -177 kJ/mol. Moreover, the Tm in data set [2] was determined as 55.4 °C.
Consider GATCGGTAGGCCGATC ((((((....)))))), for which the folding enthalpy in data set [1] is -170 kJ/mol. Besides, the Tm in data set [2] was 57.9 °C.
Take GATCGGTAGTCCGATC ((((((....)))))): the folding enthalpy in data set [1] is -186 kJ/mol. Further, in data set [2], the Tm came out at 55.6 °C.
For the sequence GATCGGTATCCGATC ((((((...)))))), the folding enthalpy in data set [1] is -171 kJ/mol. Also, the Tm in data set [2] was 57.4 °C.
Turning to GATCGGTCGACCGATC ((((((....)))))), the folding enthalpy in data set [1] is -208 kJ/mol. Also, the Tm in data set [2] came to 61.4 °C.
In the case of GATCGGTGACCCGATC ((((((....)))))), the folding enthalpy in data set [1] was -153 kJ/mol. Moreover, the Tm in data set [2] stood at 55.8 °C.
Turning to GATCGGTGACCGATC ((((((...)))))), the folding enthalpy in data set [1] is -162 kJ/mol. In data set [2], the Tm was 55.5 °C.
Regarding GATCGGTGCCCCGATC ((((((....)))))), in data set [1], the folding enthalpy was -122 kJ/mol. For the same sequence, in data set [2], the Tm turned out to be 57 °C.
Turning to GATCGGTGTCCGATC ((((((...)))))), the folding enthalpy in data set [1] was -134 kJ/mol. Also, the Tm in data set [2] was 58.3 °C.
For the sequence GATCGGTGTTCCGATC ((((((....)))))), the folding enthalpy in data set [1] was -173 kJ/mol. Also, the Tm in data set [2] was 58.6 °C.
In the case of GATCGGTTCCCCGATC ((((((....)))))), in data set [1], the folding enthalpy was -167 kJ/mol. The Tm in data set [2] came to 56.8 °C.
With GATCGGTTTTCCGATC ((((((....)))))), the folding enthalpy in data set [1] is -189 kJ/mol. Moreover, the Tm in data set [2] stood at 60.1 °C.
Taken in the same sequence, the figures for GATCGTAAAACGATC ((((((...)))))) were -154 kJ/mol and 54.4 °C.
For GATCGTAAGTACGATC ((((((....)))))), in that order: -137 kJ/mol and 53.3 °C.
In the case of GATCGTACCACGATC ((((((...)))))), the folding enthalpy in data set [1] was -141 kJ/mol. For the same sequence, the Tm in data set [2] stood at 57.3 °C.
For GATCGTACCGACGATC ((((((....)))))), in that order: -223 kJ/mol and 53.4 °C.
On to GATCGTACGACGATC ((((((...)))))), for which, in data set [1], the folding enthalpy was -156 kJ/mol. The Tm in data set [2] worked out at 54.5 °C.
For the sequence GATCGTACGTACGATC ((((((....)))))), in data set [1], the folding enthalpy was -151 kJ/mol. The Tm in data set [2] was 57.9 °C.
For GATCGTACTCACGATC ((((((....)))))), in data set [1], the folding enthalpy was -186 kJ/mol. The Tm in data set [2] was found to be 53.9 °C.
Take GATCGTACTTACGATC ((((((....)))))): the folding enthalpy in data set [1] was -166 kJ/mol. For the same sequence, the Tm in data set [2] came to 55.3 °C.
With GATCGTAGAACGATC ((((((...)))))), in data set [1], the folding enthalpy is -153 kJ/mol. Moreover, the Tm in data set [2] was 55.2 °C.
Taken in the same sequence, the figures for GATCGTAGCGACGATC ((((((....)))))) were -163 kJ/mol and 54.9 °C.
Regarding GATCGTAGCTACGATC ((((((....)))))), the folding enthalpy in data set [1] is -181 kJ/mol. Further, the Tm in data set [2] came to 59 °C.
In the case of GATCGTAGGTACGATC ((((((....)))))), the folding enthalpy in data set [1] was -163 kJ/mol. Besides, the Tm in data set [2] amounted to 55.8 °C.
With GATCGTAGTGACGATC ((((((....)))))), the folding enthalpy in data set [1] is -141 kJ/mol. In data set [2], the Tm amounted to 56.6 °C.
As for GATCGTAGTTACGATC ((((((....)))))), in data set [1], the folding enthalpy is -129 kJ/mol. Moreover, the Tm in data set [2] amounted to 56.8 °C.
For GATCGTATCCACGATC ((((((....)))))), in that order: -148 kJ/mol and 56.9 °C.
As for GATCGTCAGTACGATC ((((((....)))))), the folding enthalpy in data set [1] was -179 kJ/mol. The Tm in data set [2] stood at 53.7 °C.
Taken in the same sequence, the figures for GATCGTCCAACGATC ((((((...)))))) were -165 kJ/mol and 55.6 °C.
On to GATCGTCCCACGATC ((((((...)))))), for which, in data set [1], the folding enthalpy was -161 kJ/mol. The Tm in data set [2] was found to be 57.6 °C.
For GATCGTCCCTACGATC ((((((....)))))), the folding enthalpy in data set [1] is -184 kJ/mol. Also, in data set [2], the Tm worked out at 55 °C.
Take GATCGTCGCACGATC ((((((...)))))): the folding enthalpy in data set [1] is -159 kJ/mol. Further, in data set [2], the Tm turned out to be 58.2 °C.
Take GATCGTCGCGACGATC ((((((....)))))): the folding enthalpy in data set [1] is -157 kJ/mol. In data set [2], the Tm came to 67.6 °C.
As to GATCGTCGTTACGATC ((((((....)))))), the folding enthalpy in data set [1] is -151 kJ/mol. In addition, in data set [2], the Tm came out at 55.6 °C.
On to GATCGTCTCTACGATC ((((((....)))))), for which the folding enthalpy in data set [1] was -161 kJ/mol. For the same sequence, the Tm in data set [2] stood at 54.5 °C.
GATCGTGAAACGATC ((((((...)))))): the folding enthalpy in data set [1] was -154 kJ/mol. Besides, the Tm in data set [2] was 66.8 °C.
Regarding GATCGTGAACACGATC ((((((....)))))), in data set [1], the folding enthalpy was -144 kJ/mol. For the same sequence, in data set [2], the Tm is 63.6 °C.
In the case of GATCGTGACGACGATC ((((((....)))))), in data set [1], the folding enthalpy is -164 kJ/mol. The Tm in data set [2] was determined as 56.8 °C.
For GATCGTGATGACGATC ((((((....)))))), in that order: -158 kJ/mol and 54.4 °C.
Taken in the same sequence, the figures for GATCGTGCCGACGATC ((((((....)))))) were -206 kJ/mol and 56.4 °C.
On to GATCGTGCGAACGATC ((((((....)))))), for which the folding enthalpy in data set [1] is -138 kJ/mol. In addition, in data set [2], the Tm was 64.1 °C.
Take GATCGTGCGTACGATC ((((((....)))))): the folding enthalpy in data set [1] was -165 kJ/mol. Moreover, in data set [2], the Tm amounted to 55 °C.
Take GATCGTGCTTACGATC ((((((....)))))): the folding enthalpy in data set [1] was -161 kJ/mol. Further, the Tm in data set [2] is 56.4 °C.
Take GATCGTGGAAACATGATC ((((.((....)).)))): the folding enthalpy in data set [1] is -183 kJ/mol. For the same sequence, the Tm in data set [2] came out at 47.5 °C.
With GATCGTGTAGACGATC ((((((....)))))), the folding enthalpy in data set [1] is -166 kJ/mol. Moreover, the Tm in data set [2] amounted to 59.6 °C.
Consider GATCGTGTGTACGATC ((((((....)))))), for which, in data set [1], the folding enthalpy was -171 kJ/mol. Besides, the Tm in data set [2] worked out at 54.7 °C.
For GATCGTTAAGACGATC ((((((....)))))), in that order: -181 kJ/mol and 55.4 °C.
Taken in the same sequence, the figures for GATCGTTACTACGATC ((((((....)))))) were -179 kJ/mol and 55.1 °C.
Regarding GATCGTTCGGACGATC ((((((....)))))), the folding enthalpy in data set [1] is -158 kJ/mol. The Tm in data set [2] came to 56.9 °C.
In the case of GATCGTTCGTACGATC ((((((....)))))), the folding enthalpy in data set [1] is -184 kJ/mol. The Tm in data set [2] turned out to be 55.5 °C.
As to GATCGTTCTACGATC ((((((...)))))), in data set [1], the folding enthalpy is -148 kJ/mol. Moreover, the Tm in data set [2] turned out to be 59.6 °C.
For GATCGTTGAACGATC ((((((...)))))), in data set [1], the folding enthalpy is -135 kJ/mol. For the same sequence, the Tm in data set [2] came to 53.6 °C.
As for GATCGTTGCAACGATC ((((((....)))))), in data set [1], the folding enthalpy was -249 kJ/mol. In addition, in data set [2], the Tm is 59.2 °C.
As for GATCGTTGCCACGATC ((((((....)))))), in data set [1], the folding enthalpy is -167 kJ/mol. In addition, the Tm in data set [2] was 54.5 °C.
Consider GATCGTTGGGACGATC ((((((....)))))), for which, in data set [1], the folding enthalpy is -154 kJ/mol. The Tm in data set [2] is 59 °C.
Taken in the same sequence, the figures for GATCGTTGTACGATC ((((((...)))))) were -162 kJ/mol and 61.1 °C.
Taken in the same sequence, the figures for GATCGTTTAGACGATC ((((((....)))))) were -160 kJ/mol and 55.6 °C.
As to GATCGTTTGACGATC ((((((...)))))), in data set [1], the folding enthalpy was -103 kJ/mol. Further, in data set [2], the Tm is 55.5 °C.
Taken in the same sequence, the figures for GATCGTTTGGACGATC ((((((....)))))) were -186 kJ/mol and 56.3 °C.
